Data reported in ChEMBL document CHEMBL1129571 (J Med Chem, 1996).

How the values were obtained:
[1] = Ratio of AR IC50 and ALR IC50 of rat lens and kidney enzyme; type: tissue-based; details: Lens of camera-type eye
[2] = molecular target: Aldo-keto reductase family 1 member B1 (Rattus norvegicus, UniProt P07943); test: In vitro inhibitory activity against rat lens Aldose reductase
How it was run: (§1)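 Rat lens AR partially purified from male Wister rat lenses: homogenized in 10 mM phosphate pH 7.0 with 5 mM 2-mercaptoethanol and 1 mM EDTA, then 30–80% ammonium sulfate cut, dialyzed. NADPH decrease followed at 340 nm.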

[3] = molecular target: Aldo-keto reductase family 1 member B1 (Rattus norvegicus) (UniProt P07943); test: In vitro inhibitory activity against partially purified rat lens Aldose reductase at a dose of 5e-7M; how it was run: as §1
[4] = molecular target: Aldo-keto reductase family 1 member A1 (Rattus norvegicus, UniProt P51635); test: In vitro inhibitory activity against rat kidney Aldehyde reductase
Chain of Aldo-keto reductase family 1 member A1 (P51635 whole entry, looked up): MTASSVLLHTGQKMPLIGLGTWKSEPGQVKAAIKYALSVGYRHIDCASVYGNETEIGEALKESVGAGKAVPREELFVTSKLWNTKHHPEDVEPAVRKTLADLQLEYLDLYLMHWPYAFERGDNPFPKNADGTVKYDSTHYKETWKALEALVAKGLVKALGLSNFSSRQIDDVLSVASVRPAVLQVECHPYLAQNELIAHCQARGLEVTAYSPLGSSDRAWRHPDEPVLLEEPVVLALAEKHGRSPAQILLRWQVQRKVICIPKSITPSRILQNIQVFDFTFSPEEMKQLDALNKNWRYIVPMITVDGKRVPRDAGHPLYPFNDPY

SMILES	inhibition [3]	also measured
O=C(O)CN1C(=O)C(=O)N(Cc2ccc(Cl)c(Cl)c2)C1=O	77%	Ratio [1]: > 2000; IC50 [2]: 50 nM; IC50 [4]: > 100000 nM
O=C(O)CN1C(=O)C(=O)N(Cc2ccc(Cl)cc2Cl)C1=O	68%	Ratio [1]: 460; IC50 [2]: 100 nM; IC50 [4]: 46000 nM
O=C(O)CN1C(=O)C(=O)N(Cc2cccc(Cl)c2)C1=O	31%	
O=C(O)CN1C(=O)C(=O)N(CCCc2ccccc2)C1=O	16%	
Cc1ccc(CN2C(=O)C(=O)N(CC(=O)O)C2=O)cc1	30%	
O=C(O)CN1C(=O)C(=O)N(Cc2cccc([N+](=O)[O-])c2)C1=O	75%	
Cc1ccccc1CN1C(=O)C(=O)N(CC(=O)O)C1=O	41%	
O=C(O)CN1C(=O)C(=O)N(Cc2ccccc2Cl)C1=O	32%	
CCOC(=O)CN1C(=O)C(=O)N(Cc2cccc([N+](=O)[O-])c2)C1=O	31%	
O=C(O)CN1C(=O)C(=O)N(Cc2ccc(F)cc2)C1=O	9%	
O=C(O)CN1C(=O)C(=O)N(Cc2ccc([N+](=O)[O-])cc2)C1=O	26%	
O=C(O)CN1C(=O)C(=O)N(Cc2ccc(Br)cc2)C1=O	65%	
O=C(O)CN1C(=O)C(=O)N(CCCCc2ccccc2)C1=O	25%	
O=C(O)CN1C(=O)C(=O)N(Cc2ccccc2[N+](=O)[O-])C1=O	66%	
O=C(O)CN1C(=O)C(=O)N(Cc2ccc(Cl)cc2)C1=O	56%	
O=C(O)CN1C(=O)C(=O)N(Cc2ccccc2)C1=O	17%	

Continued, in another order:

inhibition [3]	SMILES	also measured
44%	COc1cccc(CN2C(=O)C(=O)N(CC(=O)O)C2=O)c1	
36%	O=C(O)CN1C(=O)C(=O)N(CCc2cccc([N+](=O)[O-])c2)C1=O	
57%	O=C(O)CN1C(=O)C(=O)N(CCc2ccc(Cl)c(Cl)c2)C1=O	
42%	COc1ccc(CCN2C(=O)C(=O)N(CC(=O)O)C2=O)cc1OC	
30%	O=C(O)CN1C(=O)C(=O)N(CCc2ccccc2)C1=O	
29%	COc1ccc(CN2C(=O)C(=O)N(CC(=O)O)C2=O)cc1OC	
42%	Cc1ccc(CCN2C(=O)C(=O)N(CC(=O)O)C2=O)cc1	
37%	O=C(O)CN1C(=O)C(=O)N(CCc2ccccc2Cl)C1=O	
47%	O=C(O)CN1C(=O)C(=O)N(CCc2ccc(Br)cc2)C1=O	
16%	COc1ccccc1CN1C(=O)C(=O)N(CC(=O)O)C1=O	
